Reference: publication PMC6467724 (Journal of medicinal chemistry, 2018)

Assays:
L. infantum CYP51 = L. infantum CYP51 (Leishmania infantum, UniProt A2TEF2); experiment: Spectral titration; format: binding; conditions: 0.5 μM CYP51, inhibitor 0.1–1 μM
[1] = Mouse acute toxicity assay; format: in vivo; conditions: single oral dose 200 mg/kg, mice n=3, 48 h
[2] = Microsomal stability assay, human liver microsomes; format: in vitro ADME; conditions: for Clhep (hepatic clearance), Human: predicted from Clint, Qh 21 mL/min/kg
[3] = PK and tissue distribution assay, single oral dose; format: in vivo, BALB/c mice; conditions: for Plasma life time (time until the compound becomes undetectable): single oral dose 25 mg/kg
[4] = Microsomal stability assay, mouse liver microsomes; format: in vitro ADME, mouse (male CD-1); conditions: for Clhep (hepatic clearance), Mouse: predicted from Clint, Qh 90 mL/min/kg
Y strain T. cruzi CYP51A [5] = experiment: CYP51 activity inhibition; format: biochemical, Trypanosoma cruzi; conditions: Figure S1
In short: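 Y-strain T. cruzi CYP51A was expressed in E. coli and purified. Substrate was [3-3H]eburicol at 50 μM final and test compound at 1.1 μM final. After 60 s preincubation at 37 °C, 100 μM NADPH started the reaction. It ran 60 min, EtOAc extraction stopped it, and % inhibition was measured in triplicate, mean ± SD.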

Y strain T. cruzi CYP51A [6] = experiment: Spectral titration; format: binding, Trypanosoma cruzi; conditions: 0.5 μM CYP51, inhibitor 0.1–1 μM
In short: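 Y-strain T. cruzi CYP51A was expressed in E. coli and purified. It was titrated at 0.5 μM with test compound (0.1–1 μM) in 5 cm pathlength cuvettes. Difference spectra were read as Δ(A430−A411). Apparent dissociation constants came from nonlinear fits of absorbance change versus ligand concentration to the Morrison quadratic (tight-binding) equation.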

[7] = Microsomal stability assay, rat liver microsomes; format: in vitro ADME, rat (male Sprague-Dawley); conditions: for Clhep (hepatic clearance), Rat: predicted from Clint, Qh 70 mL/min/kg
[8] = mice, oral doses up to 200 mg/kg; cited from earlier work
[9] = mice, 40 mg/kg oral dose; cited from earlier work
[10] = cited from earlier work
[11] = human pooled liver microsomes 0.5 mg/mL, 1 μM test compound
[12] = mouse pooled liver microsomes 0.5 mg/mL, 1 μM test compound
[13] = rat pooled liver microsomes 0.5 mg/mL, 1 μM test compound
[14] = 4 hours after single oral 25 mg/kg, Balb/c mice, ±SEM, n=2, nd = below 0.1 μM

Row | Compound | Clint (estimated intrinsic clearance), Human [2, 11] | Clhep (hepatic clearance), Human [2] | Clint (estimated intrinsic clearance), Mouse [4, 12] | Clhep (hepatic clearance), Mouse [4] | Clhep (hepatic clearance), Rat [7] | Clint (estimated intrinsic clearance), Rat [7, 13] | also measured
1 | O=C(N[C@@H](Cn1ccnc1)c1c(F)cc(-c2ccc(F)cc2)cc1F)c1ccc(-c2nnc(-c3ccccc3)o2)cc1 [Compound 7, (R)-N-(2-(1H-Imidazol-1-yl)-1-(3,4´,5-trifluoro-[1,1′-biphenyl]-4-yl)ethyl)-4-(5-phenyl-1,3,4-oxadiazol-2-yl)benzamide] | 19.4 mL/min/kg body weight | 10.1 mL/min/kg body weight | 237 mL/min/kg body weight | 65.2 mL/min/kg body weight | 31.1 mL/min/kg body weight | 55.8 mL/min/kg body weight | Apparent binding affinity to L. infantum CYP51 (L. infantum CYP51): low nanomolar concentration range; Acute toxicity, clinical observation [1]: No detectable side effects; Plasma life time (time until the compound becomes undetectable) ([3]; Balb/c mice): >24 h; Inhibition of Y strain T. cruzi CYP51A enzymatic activity (Y strain T. cruzi CYP51A [5]): completely inhibited; Apparent binding affinity to Y strain T. cruzi CYP51A (Y strain T. cruzi CYP51A [6]): low nanomolar concentration range
2 | O=C(N[C@@H](Cn1ccnc1)c1ccc(Cl)cc1Cl)c1ccc(-c2nnc(-c3ccc(F)c(F)c3)o2)cc1 [Compound 9, (R)-N-(1-(2,4-Dichlorophenyl)-2-(1H-imidazol-1-yl)ethyl)-4-(5-(3,4-difluorophenyl)-1,3,4-oxadiazol-2-yl)benzamide] | 7.53 mL/min/kg body weight | 5.54 mL/min/kg body weight | 55.8 mL/min/kg body weight | 34.5 mL/min/kg body weight | 21.4 mL/min/kg body weight | 30.9 mL/min/kg body weight | Apparent binding affinity to L. infantum CYP51 (L. infantum CYP51): low nanomolar concentration range; Acute toxicity, clinical observation [1]: No detectable side effects; Inhibition of Y strain T. cruzi CYP51A enzymatic activity (Y strain T. cruzi CYP51A [5]): stronger potency; Apparent binding affinity to Y strain T. cruzi CYP51A (Y strain T. cruzi CYP51A [6]): low nanomolar concentration range
3 | O=C(N[C@@H](Cn1ccnc1)c1ccc(-c2ccc(F)cc2)cc1F)c1ccc(-c2nnc(-c3ccccc3)o2)cc1 [VFV, (R)-N-(1-(3,4′-difluoro-[1,1′-biphenyl]-4-yl)-2-(1H-imidazol-1-yl)ethyl)-4-(5-phenyl-1,3,4-oxadiazol-2-yl)benzamide, reference compound] | 29.9 mL/min/kg body weight | 12.3 mL/min/kg body weight | 145 mL/min/kg body weight | 55.6 mL/min/kg body weight | 14.2 mL/min/kg body weight | 17.7 mL/min/kg body weight | Acute toxicity [8]: no acute toxicity; Plasma life time (time until the compound becomes undetectable) ([3]; Balb/c mice): >24 h
4 | O=C(N[C@@H](Cn1ccnc1)c1ccc(-c2ccc(F)cc2)cc1Cl)c1ccc(-c2nnc(-c3ccccc3)o2)cc1 [VFV-Cl, (R)-N-(1-(3-Chloro-4´-fluoro-[1,1´-biphenyl]-4-yl)-2-(1H-imidazol-1-yl)ethyl)-4-(5-phenyl-1,3,4-oxadiazol-2-yl)benzamide] | 13.9 mL/min/kg body weight | 8.35 mL/min/kg body weight | 59.8 mL/min/kg body weight | 35.9 mL/min/kg body weight | 23.6 mL/min/kg body weight | 35.5 mL/min/kg body weight | Increase of concentrations in tissues at 50 mg/kg ([3]; 50 mg/kg vs 25 mg/kg, data not shown): about 1.5 fold; Metabolism ([M+34] metabolite) when extracted from mice plasma ([3]; 3 and 10 h after single oral 25 mg/kg, HPLC (Figure 4)): almost no metabolism
5 | O=C(N[C@@H](Cn1ccnc1)c1ccc(Cl)cc1Cl)c1ccc(-c2nnc(-c3ccccc3)o2)cc1 [VNI, (R)-N-(1-(2,4-dichlorophenyl)-2-(1H-imidazol-1-yl)ethyl)-4-(5-phenyl-1,3,4-oxadiazol-2-yl)benzamide] |  |  |  |  |  |  | Acute toxicity [8]: no acute toxicity
6 | CC[C@@H]([C@H](C)O)n1ncn(-c2ccc(N3CCN(c4ccc(OC[C@@H]5CO[C@@](Cn6cncn6)(c6ccc(F)cc6F)C5)cc4)CC3)cc2)c1=O [posaconazole] |  |  |  |  |  |  | Maximal reported plasma concentration [9]: 6 µM; Maximal concentration detected in humans, fold lower than in mice [10]: 5 to 10 fold
7 | (R)-N-(1-(3-Chloro-4´-(trifluoromethyl)-[1,1´-biphenyl]-4-yl)-2-(1H-imidazol-1-yl)ethyl)-4-(5-(pyridin-4-yl)-1,3,4-oxadiazol-2-yl)benzamide [Compound 3] | 23.5 mL/min/kg body weight | 11.1 mL/min/kg body weight | 99.0 mL/min/kg body weight | 47.1 mL/min/kg body weight | 29.9 mL/min/kg body weight | 52.3 mL/min/kg body weight | t½ (in vitro half-life), Human [2, 11]: 53 min; Tissue distribution, Heart [3, 14]: 0.1 µM; Tissue distribution, Liver [3, 14]: 0.4 µM; Tissue distribution, Lung [3, 14]: 1 ± 1 µM; t½ (in vitro half-life), Mouse [4, 12]: 55 min; t½ (in vitro half-life), Rat [7, 13]: 54 min
